Data set [1] is described as follows: Fraction unbound in mouse plasma. It is filed as ADME, cell-free.
Data set [2] deals with Staphylococcus aureus. Kind of data set: Antibacterial activity against community-acquired methicillin-resistant Staphylococcus aureus clinical isolates. It is filed as functional. The gist of the method: (§1)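 MICs determined by CLSI dilution methodology for aerobically growing bacteria; the active drug, not the prodrug, was used for in vitro testing.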
Data set [3] in a line: Drug level in plasma of healthy human at 500 mg, iv administered as 2-h infusion every 8 h after 4 hrs.
A short description of data set [4]: Clearance in healthy human at 500 mg, iv administered as 2-h infusion every 8 h. Particulars: in vivo.
The nature of data set [5]: AUC in plasma of healthy human at 500 mg, iv administered as 2-h infusion every 8 h.
The nature of data set [6]: Drug level in plasma of healthy human at 500 mg, iv administered as 2-h infusion every 8 h after 6 hrs.
Data set [7] in a line: Volume of distribution in epithelial lining fluid of healthy human at 500 mg, iv administered as 2-h infusion every 8 h. Particulars: in vivo.
The subject of data set [8] is Staphylococcus aureus. Nature of the data set: Antibacterial activity against hospital-acquired methicillin-resistant Staphylococcus aureus clinical isolates. It is filed as functional. Put shortly: as §1
The nature of data set [9]: Drug level in epithelial lining fluid of healthy human at 500 mg, iv administered as 2-h infusion every 8 h after 8 hrs. Particulars: read-out: Drug uptake.
The test system of a further data set is Homo sapiens. Kind of data set: Volume of distribution in central compartment of healthy human at 500 mg, iv administered as 2-h infusion every 8 h. The conditions noted are these: in vivo.
Data set [10] in a line: Plasma protein binding in mouse. Particulars: read-out: PPB (converted). In kind it is ADME, cell-free.
A short description of data set [11]: AUC in plasma of mouse. In kind it is ADME, cell-free. The gist of the method:
(§2)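 Neutropenic (cyclophosphamide) female BALB/c mice were infected with S. aureus in 3% mucin by aspiration. At 6 h they received single sc doses of prodrug (1.0–25.0 mg/kg, in sterile water). Plasma was sampled at 0.25–4 h (6 mice per time point) and BAL at 0.25–4 h. Samples were citrate-stabilized and assayed by HPLC (LOQ 0.01 mg/liter), with urea correction for ELF. AUCs came from a 9,999-subject simulation.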

Data set [12] can be described thus: AUC in epithelial lining fluid of healthy human at 500 mg, iv administered as 2-h infusion every 8 h. The conditions noted are these: in vivo.
Data set [13] is described as follows: Drug level in plasma of healthy human at 500 mg, iv administered as 2-h infusion every 8 h after 2.5 hrs.
Data set [14] can be described thus: Drug level in epithelial lining fluid of healthy human at 500 mg, iv administered as 2-h infusion every 8 h after 2.5 hrs. Particulars: read-out: Drug uptake.
Data set [15] in a line: Drug level in epithelial lining fluid of healthy human at 500 mg, iv administered as 2-h infusion every 8 h after 4 hrs. The conditions noted are these: read-out: Drug uptake.
Data set [16] can be described thus: Drug level in plasma of healthy human at 500 mg, iv administered as 2-h infusion every 8 h after 8 hrs.
Data set [17] can be described thus: Drug level in epithelial lining fluid of healthy human at 500 mg, iv administered as 2-h infusion every 8 h after 6 hrs. Particulars: read-out: Drug uptake.
Data set [18] in a line: AUC in epithelial lining fluid of mouse. It is filed as ADME, tissue-based. Put shortly: as §2
Data set [19] concerns Staphylococcus aureus. Kind of data set: Antibacterial activity against methicillin-susceptible Staphylococcus aureus clinical isolates. In kind it is functional. Put shortly: as §1

The values below come from ChEMBL document CHEMBL1649529, “Identifying exposure targets for treatment of staphylococcal pneumonia with ceftobiprole” (Antimicrob Agents Chemother, 2009).

≈ marks a conversion by molar mass, not a printed value.

As usually defined, the MIC is the lowest concentration that inhibits growth of the organism. A lower MIC goes with inhibition by little substance. For orientation: CL/F means clearance divided by bioavailability, as obtained after extravascular dosing. As usually defined, the AUC is the area under the concentration-time curve, a measure of exposure. A word on the Vd: it is the apparent volume that relates the amount in the body to the concentration in plasma or blood. The low end stands for confinement near the circulation, the high end for extensive tissue distribution. For `Nc1nc(/C(=N/O)C(=O)N[C@@H]2C(=O)N3C(C(=O)O)=C(/C=C4\CCN([C@@H]5CCNC5)C4=O)CS[C@H]23)ns1` [CEFTOBIPROLE], the fraction unbound in [1] and in data set [10] was 0.81 in each case. For the same compound, the minimal inhibitory concentration (MIC) was determined as 1 µg/mL (≈ 1.87 µM) against Staphylococcus aureus [2], 0.5 µg/mL (≈ 0.935 µM) against Staphylococcus aureus [8] and 0.25 µg/mL (≈ 0.468 µM) against Staphylococcus aureus [19]. Besides, the concentration at 4 h came to 12800 ng/mL in data set [3] and 2000 ng/mL in data set [15]. The apparent clearance CL/F in data set [4] was 86 mL/min. In addition, the AUC in data set [5] came out at 98700 ng·h/mL; in data set [11] it was 68800 ng·h/mL; in data set [12], 25200 ng·h/mL; in [18], 46000 ng·h/mL. For the same compound, the concentration at 6 h in [6] was 6910 ng/mL; in [17] it was 4580 ng/mL. For the same compound, the Vd in data set [7] stood at 39.1 L; with Homo sapiens, 2.849 L. Also, the concentration at 8 h worked out at 1510 ng/mL in data set [9] and 3650 ng/mL in data set [16]. Also, the concentration at 2.5 h in data set [13] was found to be 17700 ng/mL; in data set [14], 2550 ng/mL.
